Test results taken from ChEMBL document CHEMBL3627606, “Development of Novel, CNS Penetrant Positive Allosteric Modulators for the Metabotropic Glutamate Receptor Subtype 1 (mGlu1), Based on an N-(3-Chloro-4-(1,3-dioxoisoindolin-2-yl)phenyl)-3-methylfuran-2-carboxamide Scaffold, That Potentiate Wild Type and Mutant mGlu1 Receptors Found in …” (J Med Chem, 2015).

How the values were obtained:
Plasma [1] = assay: Drug level in rat plasma treated with N-(3-chloro-4-(5-chloro-1,3-dioxoisoindolin-2-yl)phenyl)-3-methylfuran-2-carboxamide at 10 uM after 4 hrs by mass spectrometry; format: ADME, cell-free
In short: (§1)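 Compound incubated at 10 μM in rat or human plasma at 37 °C. Samples taken at 0 and 4 h were analysed by mass spectrometry for parent and metabolites.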

Plasma [2] = assay: Drug level in human plasma treated with N-(3-chloro-4-(5-chloro-1,3-dioxoisoindolin-2-yl)phenyl)-3-methylfuran-2-carboxamide at 10 uM after 4 hrs by mass spectrometry; format: ADME, cell-free; in short: as §1
[3] = target: T1, Metabotropic glutamate receptor 1 (Homo sapiens, UniProt Q13255); assay: Positive allosteric modulation of human mGlu1 receptor in HEK293 cells assessed as potentiation of glutamate-induced calcium mobiliztion by Fluo-4AM dye based fluorescence analysis; format: functional, cell-based; settings: read-out: EC50
Target sequence in this assay (Q13255 whole entry): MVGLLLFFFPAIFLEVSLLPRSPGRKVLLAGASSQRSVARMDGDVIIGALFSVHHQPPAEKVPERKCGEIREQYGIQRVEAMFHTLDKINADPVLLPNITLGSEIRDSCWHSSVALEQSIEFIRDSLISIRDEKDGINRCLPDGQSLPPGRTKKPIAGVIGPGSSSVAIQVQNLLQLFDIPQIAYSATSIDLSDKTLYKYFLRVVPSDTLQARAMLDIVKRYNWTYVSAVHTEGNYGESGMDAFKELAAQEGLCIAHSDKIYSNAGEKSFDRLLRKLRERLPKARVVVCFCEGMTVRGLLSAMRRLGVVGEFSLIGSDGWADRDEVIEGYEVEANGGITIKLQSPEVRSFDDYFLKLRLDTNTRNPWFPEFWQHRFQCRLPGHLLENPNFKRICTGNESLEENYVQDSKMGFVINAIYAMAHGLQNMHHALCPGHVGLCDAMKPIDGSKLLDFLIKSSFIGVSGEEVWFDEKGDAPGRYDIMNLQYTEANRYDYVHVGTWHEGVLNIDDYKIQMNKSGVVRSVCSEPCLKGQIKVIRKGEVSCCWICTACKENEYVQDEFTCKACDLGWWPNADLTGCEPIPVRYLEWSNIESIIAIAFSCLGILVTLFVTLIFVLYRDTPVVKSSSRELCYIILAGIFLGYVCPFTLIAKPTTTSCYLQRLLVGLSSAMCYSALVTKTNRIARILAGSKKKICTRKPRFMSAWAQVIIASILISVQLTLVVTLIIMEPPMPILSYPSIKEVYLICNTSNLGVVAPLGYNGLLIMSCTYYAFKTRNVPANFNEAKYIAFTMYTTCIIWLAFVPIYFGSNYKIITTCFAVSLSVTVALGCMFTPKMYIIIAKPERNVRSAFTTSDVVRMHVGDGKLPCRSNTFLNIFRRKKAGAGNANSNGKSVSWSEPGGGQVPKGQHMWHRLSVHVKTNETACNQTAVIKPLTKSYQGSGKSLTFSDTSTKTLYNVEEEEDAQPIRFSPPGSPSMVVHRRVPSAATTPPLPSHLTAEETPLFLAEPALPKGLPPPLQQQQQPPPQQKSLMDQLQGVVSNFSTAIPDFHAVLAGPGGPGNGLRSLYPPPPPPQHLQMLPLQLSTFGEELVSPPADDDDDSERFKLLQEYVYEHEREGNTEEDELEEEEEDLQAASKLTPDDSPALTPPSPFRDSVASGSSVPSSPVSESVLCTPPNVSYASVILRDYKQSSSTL

[4] = target: T1, Metabotropic glutamate receptor 1; assay: Positive allosteric modulation of human mGlu1 receptor in HEK293 cells assessed as potentiation of glutamate-induced calcium mobiliztion by Fluo-4AM dye based fluorescence analysis relative to glutamate; format: functional, cell-based
Target sequence in this assay (Q13255 19-1194 limits assumed): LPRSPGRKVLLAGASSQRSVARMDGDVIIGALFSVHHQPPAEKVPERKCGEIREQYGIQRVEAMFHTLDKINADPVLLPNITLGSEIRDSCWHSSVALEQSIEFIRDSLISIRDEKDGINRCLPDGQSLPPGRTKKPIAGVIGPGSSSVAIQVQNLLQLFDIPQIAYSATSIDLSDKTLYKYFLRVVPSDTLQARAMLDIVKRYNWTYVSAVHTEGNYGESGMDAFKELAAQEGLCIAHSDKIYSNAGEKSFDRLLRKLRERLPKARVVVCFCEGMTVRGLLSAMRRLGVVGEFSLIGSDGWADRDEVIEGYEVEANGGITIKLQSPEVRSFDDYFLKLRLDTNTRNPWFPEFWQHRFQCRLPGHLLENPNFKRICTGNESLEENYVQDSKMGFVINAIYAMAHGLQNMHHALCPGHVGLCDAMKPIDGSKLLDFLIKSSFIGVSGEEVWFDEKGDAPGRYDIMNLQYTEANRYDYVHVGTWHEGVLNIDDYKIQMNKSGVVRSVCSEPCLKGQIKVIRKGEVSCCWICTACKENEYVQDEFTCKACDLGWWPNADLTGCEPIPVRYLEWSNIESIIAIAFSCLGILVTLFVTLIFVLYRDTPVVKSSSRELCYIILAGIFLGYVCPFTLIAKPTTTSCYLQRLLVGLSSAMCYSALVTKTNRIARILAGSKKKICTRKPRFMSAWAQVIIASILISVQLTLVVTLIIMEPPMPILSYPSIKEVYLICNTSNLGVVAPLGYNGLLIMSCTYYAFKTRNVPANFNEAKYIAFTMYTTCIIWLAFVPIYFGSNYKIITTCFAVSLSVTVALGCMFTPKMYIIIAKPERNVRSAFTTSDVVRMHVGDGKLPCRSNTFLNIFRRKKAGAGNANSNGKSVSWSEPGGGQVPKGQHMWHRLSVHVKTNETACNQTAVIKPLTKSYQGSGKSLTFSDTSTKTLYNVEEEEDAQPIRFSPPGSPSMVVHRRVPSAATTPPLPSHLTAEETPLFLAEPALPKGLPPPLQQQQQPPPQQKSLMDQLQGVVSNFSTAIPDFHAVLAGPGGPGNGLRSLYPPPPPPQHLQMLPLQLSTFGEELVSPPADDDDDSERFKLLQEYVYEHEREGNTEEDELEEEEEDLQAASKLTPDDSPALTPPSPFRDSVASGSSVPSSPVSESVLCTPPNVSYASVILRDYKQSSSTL

Cc1ccoc1C(=O)Nc1ccc(N)c(Cl)c1
Drug metabolism (Plasma [1]): metabolite_detected | Drug metabolism (Plasma [2]): metabolite_detected

O=C(Nc1ccc(N2C(=O)c3ccccc3C2=O)c(Cl)c1)c1cnc[nH]1
EC50 [3]: > 10 µM

O=C(Nc1ccc(N2C(=O)c3ccccc3C2=O)c(Cl)c1)c1cscn1
EC50 [3]: 4.47 µM | %max [4]: 107%

O=C(Nc1ccc(N2C(=O)c3ccccc3C2=O)c(Cl)c1)c1csnn1
EC50 [3]: > 10 µM | %max [4]: 39%

Cc1cc(C)c(C(=O)Nc2ccc(N3C(=O)c4ccccc4C3=O)c(Cl)c2)o1
EC50 [3]: > 10 µM

O=C(Nc1ccc(N2C(=O)c3ccccc3C2=O)c(Cl)c1)c1cnco1
EC50 [3]: > 10 µM

O=C(Nc1ccc(N2C(=O)c3ccccc3C2=O)c(Cl)c1)c1ccc(-c2ccccc2)o1
EC50 [3]: > 10 µM | %max [4]: 30%

O=C(Nc1ccc(N2C(=O)c3ccccc3C2=O)c(Cl)c1)c1occc1-c1ccccc1
EC50 [3]: > 10 µM

Cc1ccoc1C(=O)Nc1ccc(NC(=O)c2cc(Cl)ccc2C(=O)O)c(Cl)c1
Drug metabolism (Plasma [1]): metabolite_detected | Drug metabolism (Plasma [2]): metabolite_detected

O=C(Nc1ccc(N2C(=O)c3ccccc3C2=O)c(Cl)c1)c1ccc(Cl)o1
EC50 [3]: > 10 µM | %max [4]: 55%

O=C(Nc1ccc(N2C(=O)c3ccccc3C2=O)c(Cl)c1)c1ccco1
EC50 [3]: 0.55 µM | %max [4]: 76%

O=C(Nc1ccc(N2C(=O)c3ccccc3C2=O)c(Cl)c1)c1ncco1
EC50 [3]: > 10 µM

CC(C)(C)c1ccc(C(=O)Nc2ccc(N3C(=O)c4ccccc4C3=O)c(Cl)c2)o1
EC50 [3]: > 10 µM

O=C(Nc1ccc(N2C(=O)c3ccccc3C2=O)c(Cl)c1)c1coc2ccccc12
EC50 [3]: > 10 µM

O=C(Nc1ccc(N2C(=O)c3ccccc3C2=O)c(Cl)c1)c1cn[nH]c1
EC50 [3]: > 10 µM

CN(C)Cc1ccc(C(=O)Nc2ccc(N3C(=O)c4ccccc4C3=O)c(Cl)c2)o1
EC50 [3]: > 10 µM

O=C(Nc1ccc(N2C(=O)c3ccccc3C2=O)c(Cl)c1)c1cccs1
EC50 [3]: > 10 µM

O=C(Nc1ccc(N2C(=O)c3ccccc3C2=O)c(Cl)c1)c1cncs1
EC50 [3]: > 10 µM
